Results published in ChEMBL document CHEMBL3856290, “Discovery of TAK-272: A Novel, Potent, and Orally Active Renin Inhibitor” (ACS Med Chem Lett, 2016).
Where a name gives a salt, the structure may show the parent alone. Calls of active or inactive are those of the source. The calls are words filed in the database; no cut-off is given here.

What was measured:
Renin [1] = target: T1, Renin (Homo sapiens, UniProt P00797); assay: Inhibition of recombinant human preprorenin expressed in human 293F cells using angiotensinogen as substrate preincubated for 10 mins followed by substrate addition measured after 30 mins by ELISA
T1 sequence (P00797 whole entry): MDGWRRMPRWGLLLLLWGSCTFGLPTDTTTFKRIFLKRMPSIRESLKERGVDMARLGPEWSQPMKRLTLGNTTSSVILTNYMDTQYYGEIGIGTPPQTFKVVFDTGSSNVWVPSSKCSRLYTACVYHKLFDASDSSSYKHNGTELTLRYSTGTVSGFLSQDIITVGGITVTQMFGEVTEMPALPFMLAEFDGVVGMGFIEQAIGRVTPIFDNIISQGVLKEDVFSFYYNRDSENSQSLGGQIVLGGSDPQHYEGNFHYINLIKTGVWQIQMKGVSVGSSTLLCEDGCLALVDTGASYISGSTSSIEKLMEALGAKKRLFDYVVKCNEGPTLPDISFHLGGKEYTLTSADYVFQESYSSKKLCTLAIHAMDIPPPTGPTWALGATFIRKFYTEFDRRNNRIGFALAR

Renin [2] = target: T1, Renin; assay: Inhibition of renin in human plasma by radioimmunoassay; format: cell-free
Rattus norvegicus [3] = assay: Antihypertensive activity in human angiotensinogen and renin double transgenic rat model assessed as reduction in systolic blood pressure at 75 mg/kg, po after 24 hrs by tail-cuff method; format: functional, organism-based
Summary of the method: (§1)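 Male hAOPEN-hREN double transgenic rats, 5 weeks old. Drugs were dissolved in 0.5% methylcellulose and given orally; vehicle-dosed rats served as controls. Systolic pressure was read by tail-cuff before dosing and at 5 and 24 h after dosing.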

Rattus norvegicus [4] = assay: Antihypertensive activity in human angiotensinogen and renin double transgenic rat model assessed as reduction in systolic blood pressure at 75 mg/kg, po after 5 hrs by tail-cuff method; format: functional, organism-based; summary of the method: as §1
Cathepsin D = Cathepsin D (Homo sapiens, UniProt P07339); assay: Inhibition of cathepsin D (unknown origin)
Rattus norvegicus [5] = assay: Antihypertensive activity in human angiotensinogen and renin double transgenic rat model assessed as reduction in systolic blood pressure at 3 mg/kg, po after 5 hrs by tail-cuff method; format: functional, organism-based; summary of the method: as §1
[6] = Inhibition of pepsin (unknown origin); design: species or system Homo sapiens
Rattus norvegicus [7] = assay: Antihypertensive activity in po dosed human angiotensinogen and renin double transgenic rat model assessed as reduction in systolic blood pressure after 5 to 24 hrs by tail-cuff method; format: functional, organism-based; summary of the method: as §1
Rattus norvegicus [8] = assay: Antihypertensive activity in human angiotensinogen and renin double transgenic rat model assessed as reduction in systolic blood pressure at 10 mg/kg, po after 5 hrs by tail-cuff method; format: functional, organism-based; summary of the method: as §1
Rattus norvegicus [9] = assay: Antihypertensive activity in human angiotensinogen and renin double transgenic rat model assessed as reduction in systolic blood pressure at 10 mg/kg, po after 24 hrs by tail-cuff method; format: functional, organism-based; summary of the method: as §1
[10] = Plasma clearance in non-fasted rat at 0.1 mg/kg, iv or 1 mg/kg, po administered through cassette dosing by LC/MS/MS analysis; format: ADME, organism-based; conditions: in vivo
Summary of the method: (§2)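 Cassette dosing to non-fasted rats, either 0.1 mg/kg iv or 1 mg/kg po. Blood was sampled after dosing and spun to plasma. Plasma was deproteinized and centrifuged, and compound levels in the supernatant were measured by LC/MS/MS.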

[11] = AUC in non-fasted rat at 1 mg/kg, po administered through cassette dosing by LC/MS/MS analysis; format: ADME, organism-based; conditions: in vivo; summary of the method: as §2
[12] = Oral bioavailability in non-fasted rat at 1 mg/kg administered through cassette dosing by LC/MS/MS analysis; format: ADME, organism-based; conditions: in vivo; summary of the method: as §2

Cathepsin D, sequence (P07339 65-162 limits assumed): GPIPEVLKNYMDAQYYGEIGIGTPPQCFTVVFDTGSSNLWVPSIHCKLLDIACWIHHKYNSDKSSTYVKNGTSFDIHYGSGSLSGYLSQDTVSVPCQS
Cathepsin D, sequence (P07339 169-412 limits assumed): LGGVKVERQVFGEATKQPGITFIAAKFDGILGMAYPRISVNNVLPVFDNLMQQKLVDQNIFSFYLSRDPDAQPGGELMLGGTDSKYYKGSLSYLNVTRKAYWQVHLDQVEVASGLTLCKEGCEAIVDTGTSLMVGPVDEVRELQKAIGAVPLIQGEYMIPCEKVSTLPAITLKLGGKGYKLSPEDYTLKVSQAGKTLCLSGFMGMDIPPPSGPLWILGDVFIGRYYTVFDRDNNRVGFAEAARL

Row | Compound | IC50 (Renin [1]) [nM] | IC50 (Renin [2]) [nM] | further results
1 | CC(C)CN(C(=O)c1cnc(C(C)(C)C)nc1NCc1ccco1)[C@H]1CCCNC1 | 0.58 | 4.6 | –
2 | COC(=O)[C@H]1CNC[C@@H](N(CC(C)C)C(=O)c2cnc(C(C)(C)C)nc2NCc2ccco2)C1 | 0.039 | 0.35 | –
3 | COC(=O)[C@@H]1CNC[C@H](N(CC(C)C)C(=O)c2cnc(C(C)(C)C)nc2NCc2ccco2)C1 | 1.2 | > 10 | –
4 | COCCCOc1cc(C[C@@H](C[C@H](N)[C@@H](O)C[C@H](C(=O)NCC(C)(C)C(N)=O)C(C)C)C(C)C)ccc1OC | – | – | Activity (Rattus norvegicus [3]): Active; Activity (Rattus norvegicus [4]): Active
5 | COC(=O)[C@@H]1CNC[C@@H](N(CC(C)C)C(=O)c2cnc(C(C)(C)C)nc2NCc2ccco2)C1 (relative stereo) | 3.3 | 10 | –
6 | COCCCCn1c(C(=O)N(CC(C)C)[C@@H]2CNC[C@H](C(=O)N3CCOCC3)C2)nc2ccccc21 [IMARIKIREN HYDROCHLORIDE] | – | – | IC50 (Cathepsin D): > 10 µM; Activity (Rattus norvegicus [5]): Active; IC50 [6]: > 10 µM; Activity (Rattus norvegicus [7]): Dose-dependent effect; Activity (Rattus norvegicus [8]): Active; Activity (Rattus norvegicus [9]): Active
7 | COCCCNc1nc(C(C)(C)C)ncc1C(=O)N(CC(C)C)[C@@H]1CNC[C@H](C(N)=O)C1 | 1.4 | 4.5 | –
8 | CCCCCCc1nc(C(C)(C)C)ncc1C(=O)N(CC(C)C)[C@@H]1CNC[C@H](C(=O)N2CCOCC2)C1 | – | – | CL [10]: 40.12 mL/min/kg; AUC [11]: 20.9 ng·h/mL; F [12]: 5%
9 | COC(=O)[C@H]1CNC[C@@H](N(CC(C)C)C(=O)c2cnc(C(C)(C)C)nc2NCc2ccco2)C1 (racemic) | 0.44 | 1.4 | –
10 | COCCCNc1nc(C(C)(C)C)ncc1C(=O)N(CC(C)C)[C@@H]1CNC[C@H](C(=O)N2CCOCC2)C1 | – | – | CL [10]: 92.32 mL/min/kg; F [12]: < 1%
11 | COCCCNc1nc(C(C)(C)C)ncc1C(=O)N(CC(C)C)[C@@H]1CNC[C@H](C(=O)OC)C1 | 2.6 | 5.2 | –
